Source: ChEMBL document CHEMBL1137737, “Synthesis, antimicrobial and cytotoxic activities of 1,3,4-oxadiazoles, 1,3,4-thiadiazoles and 1,2,4-triazoles” (Eur J Med Chem, 2009)
In brackets after ≈: the same amount, converted by molar mass.

Key:
Type in all cases: functional
Curvularia lunata [1] = test: Antifungal activity against Curvularia lunata NCIM 716 after 48 hrs by microdilution susceptibility method; conditions: NCIM 716, 48 h
How it was run: (§1)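 This is a microdilution susceptibility test. Organism suspensions are inoculated into wells holding the dilution series, then incubated at 36 °C for 24 h (bacteria) or 48 h (fungi). MIC is the lowest concentration giving no turbidity, i.e. complete inhibition of visible growth.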

Curvularia lunata [2] = test: Antifungal activity against Curvularia lunata NCIM 716 at 100 ug/disk after 48 hrs by agar disc-diffusion method; conditions: NCIM 716, 48 h, read-out: DIZ
How it was run: (§2)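 Sterile 6 mm filter-paper discs are soaked in compound solution in DMSO and placed on nutrient agar plates already inoculated with each organism. Plates are incubated at 37 °C. The diameter of the growth-inhibition zone is read after 24 h for bacteria and after 48 h for fungi.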

Fusarium solani [3] = test: Antifungal activity against Fusarium solani NCIM 1330 after 48 hrs by microdilution susceptibility method; conditions: NCIM 1330, 48 h; how it was run: as §1
Aspergillus niger [4] = test: Antifungal activity against Aspergillus niger NCIM 596 at 200 ug/disk after 48 hrs by agar disc-diffusion method; conditions: NCIM 596, 48 h, read-out: DIZ; how it was run: as §2
Aspergillus niger [5] = test: Antifungal activity against Aspergillus niger NCIM 596 after 48 hrs by microdilution susceptibility method; conditions: NCIM 596, 48 h; how it was run: as §1
Fusarium solani [6] = test: Antifungal activity against Fusarium solani NCIM 1330 at 100 ug/disk after 48 hrs by agar disc-diffusion method; conditions: NCIM 1330, 48 h, read-out: DIZ; how it was run: as §2
Fusarium solani [7] = test: Antifungal activity against Fusarium solani NCIM 1330 at 200 ug/disk after 48 hrs by agar disc-diffusion method; conditions: NCIM 1330, 48 h, read-out: DIZ; how it was run: as §2
Curvularia lunata [8] = test: Antifungal activity against Curvularia lunata NCIM 716 at 200 ug/disk after 48 hrs by agar disc-diffusion method; conditions: NCIM 716, 48 h, read-out: DIZ; how it was run: as §2
Aspergillus niger [9] = test: Antifungal activity against Aspergillus niger NCIM 596 at 100 ug/disk after 48 hrs by agar disc-diffusion method; conditions: NCIM 596, 48 h, read-out: DIZ; how it was run: as §2
Bacillus subtilis [10] = test: Antibacterial activity against Bacillus subtilis NCIM 2063 at 100 ug/disk after 24 hrs by agar disc-diffusion method; conditions: NCIM 2063, 24 h, read-out: DIZ; how it was run: as §2
Klebsiella pneumoniae [11] = test: Antibacterial activity against Klebsiella pneumoniae NCIM 2957 at 100 ug/disk after 24 hrs by agar disc-diffusion method; conditions: NCIM 2957, 24 h, read-out: DIZ; how it was run: as §2
Staphylococcus aureus [12] = test: Antibacterial activity against Staphylococcus aureus NCIM 5021 at 200 ug/disk after 24 hrs by agar disc-diffusion method; conditions: NCIM 5021, 24 h, read-out: DIZ; how it was run: as §2
Staphylococcus aureus [13] = test: Antibacterial activity against Staphylococcus aureus NCIM 5021 after 24 hrs by microdilution susceptibility method; conditions: NCIM 5021, 24 h; how it was run: as §1
Bacillus subtilis [14] = test: Antibacterial activity against Bacillus subtilis NCIM 2063 at 200 ug/disk after 24 hrs by agar disc-diffusion method; conditions: NCIM 2063, 24 h, read-out: DIZ; how it was run: as §2
Klebsiella pneumoniae [15] = test: Antibacterial activity against Klebsiella pneumoniae NCIM 2957 at 200 ug/disk after 24 hrs by agar disc-diffusion method; conditions: NCIM 2957, 24 h, read-out: DIZ; how it was run: as §2
Bacillus subtilis [16] = test: Antibacterial activity against Bacillus subtilis NCIM 2063 after 24 hrs by microdilution susceptibility method; conditions: NCIM 2063, 24 h; how it was run: as §1
Proteus vulgaris [17] = test: Antibacterial activity against Proteus vulgaris NCIM 2027 at 100 ug/disk after 24 hrs by agar disc-diffusion method; conditions: NCIM 2027, 24 h, read-out: DIZ; how it was run: as §2
Staphylococcus aureus [18] = test: Antibacterial activity against Staphylococcus aureus NCIM 5021 at 100 ug/disk after 24 hrs by agar disc-diffusion method; conditions: NCIM 5021, 24 h, read-out: DIZ; how it was run: as §2
Proteus vulgaris [19] = test: Antibacterial activity against Proteus vulgaris NCIM 2027 at 200 ug/disk after 24 hrs by agar disc-diffusion method; conditions: NCIM 2027, 24 h, read-out: DIZ; how it was run: as §2

MIC (Curvularia lunata [1])	MIC (Fusarium solani [3])	MIC (Staphylococcus aureus [13])	MIC (Bacillus subtilis [16])	SMILES	zone of inhibition at 100 µg/disc (Curvularia lunata [2])	zone of inhibition at 200 µg/disc (Aspergillus niger [4])	MIC (Aspergillus niger [5])	zone of inhibition at 100 µg/disc (Fusarium solani [6])	zone of inhibition at 200 µg/disc (Fusarium solani [7])	zone of inhibition at 200 µg/disc (Curvularia lunata [8])	zone of inhibition at 100 µg/disc (Aspergillus niger [9])	zone of inhibition at 100 µg/disc (Bacillus subtilis [10])	zone of inhibition at 100 µg/disc (Klebsiella pneumoniae [11])	zone of inhibition at 200 µg/disc (Staphylococcus aureus [12])	zone of inhibition at 200 µg/disc (Bacillus subtilis [14])	zone of inhibition at 200 µg/disc (Klebsiella pneumoniae [15])	zone of inhibition at 100 µg/disc (Proteus vulgaris [17])	zone of inhibition at 100 µg/disc (Staphylococcus aureus [18])	zone of inhibition at 200 µg/disc (Proteus vulgaris [19])
400 mg/L (≈ 1270 µM)	400 mg/L (≈ 1270 µM)	400 mg/L (≈ 1270 µM)	400 mg/L (≈ 1270 µM)	Nn1c(CS(=O)(=O)c2ccccc2)nnc1-c1ccccc1	20 mm	22 mm	–	22 mm	25 mm	24 mm	19 mm	14 mm	15 mm	18 mm	17 mm	18 mm	16 mm	16 mm	18 mm
–	–	–	–	O=S(=O)(Cc1nnc(-c2ccccc2Cl)o1)c1ccccc1	18 mm	17 mm	–	16 mm	20 mm	22 mm	15 mm	16 mm	12 mm	16 mm	17 mm	15 mm	14 mm	14 mm	17 mm
400 mg/L (≈ 1150 µM)	400 mg/L (≈ 1150 µM)	400 mg/L (≈ 1150 µM)	–	O=S(=O)(Cc1ccccc1)Cc1nnc(-c2ccccc2Cl)o1	18 mm	21 mm	–	17 mm	19 mm	23 mm	18 mm	15 mm	14 mm	20 mm	18 mm	16 mm	15 mm	17 mm	17 mm
–	400 mg/L (≈ 1190 µM)	–	–	O=S(=O)(Cc1nnc(-c2ccccc2)o1)c1ccc(Cl)cc1	15 mm	19 mm	–	16 mm	20 mm	17 mm	16 mm	15 mm	14 mm	18 mm	17 mm	16 mm	12 mm	15 mm	15 mm
400 mg/L (≈ 1150 µM)	400 mg/L (≈ 1150 µM)	400 mg/L (≈ 1150 µM)	–	O=S(=O)(Cc1ccc(Cl)cc1)Cc1nnc(-c2ccccc2)o1	19 mm	21 mm	–	16 mm	19 mm	22 mm	17 mm	18 mm	16 mm	20 mm	19 mm	18 mm	15 mm	18 mm	17 mm
–	400 mg/L (≈ 1270 µM)	400 mg/L (≈ 1270 µM)	–	O=S(=O)(Cc1ccccc1)Cc1nnc(-c2ccccc2)o1	18 mm	17 mm	–	17 mm	20 mm	22 mm	16 mm	14 mm	15 mm	18 mm	17 mm	18 mm	12 mm	16 mm	15 mm
–	–	–	–	O=S(=O)(Cc1nnc(-c2ccccc2)o1)c1ccccc1	15 mm	17 mm	–	15 mm	18 mm	19 mm	14 mm	11 mm	16 mm	15 mm	13 mm	18 mm	14 mm	12 mm	17 mm
400 mg/L (≈ 1260 µM)	400 mg/L (≈ 1260 µM)	400 mg/L (≈ 1260 µM)	400 mg/L (≈ 1260 µM)	O=S(=O)(Cc1nnc(-c2ccccc2)s1)c1ccccc1	16 mm	17 mm	–	18 mm	22 mm	19 mm	15 mm	15 mm	16 mm	21 mm	17 mm	18 mm	18 mm	19 mm	20 mm
400 mg/L (≈ 1080 µM)	400 mg/L (≈ 1080 µM)	400 mg/L (≈ 1080 µM)	400 mg/L (≈ 1080 µM)	O=S(=O)(Cc1nnc(-c2ccccc2Cl)o1)c1ccc(Cl)cc1	17 mm	16 mm	–	16 mm	19 mm	19 mm	15 mm	16 mm	14 mm	18 mm	17 mm	17 mm	16 mm	15 mm	19 mm
200 mg/L (≈ 573 µM)	400 mg/L (≈ 1150 µM)	400 mg/L (≈ 1150 µM)	200 mg/L (≈ 573 µM)	Nn1c(CS(=O)(=O)c2ccccc2)nnc1-c1ccccc1Cl	22 mm	21 mm	–	23 mm	25 mm	25 mm	18 mm	19 mm	17 mm	20 mm	22 mm	20 mm	16 mm	17 mm	18 mm

SMILES	MIC (Curvularia lunata [1])	MIC (Fusarium solani [3])	MIC (Staphylococcus aureus [13])	MIC (Bacillus subtilis [16])	zone of inhibition at 100 µg/disc (Curvularia lunata [2])	zone of inhibition at 200 µg/disc (Aspergillus niger [4])	MIC (Aspergillus niger [5])	zone of inhibition at 100 µg/disc (Fusarium solani [6])	zone of inhibition at 200 µg/disc (Fusarium solani [7])	zone of inhibition at 200 µg/disc (Curvularia lunata [8])	zone of inhibition at 100 µg/disc (Aspergillus niger [9])	zone of inhibition at 100 µg/disc (Bacillus subtilis [10])	zone of inhibition at 100 µg/disc (Klebsiella pneumoniae [11])	zone of inhibition at 200 µg/disc (Staphylococcus aureus [12])	zone of inhibition at 200 µg/disc (Bacillus subtilis [14])	zone of inhibition at 200 µg/disc (Klebsiella pneumoniae [15])	zone of inhibition at 100 µg/disc (Proteus vulgaris [17])	zone of inhibition at 100 µg/disc (Staphylococcus aureus [18])	zone of inhibition at 200 µg/disc (Proteus vulgaris [19])
CC(=O)N1CCN(c2ccc(OCC3COC(Cn4ccnc4)(c4ccc(Cl)cc4Cl)O3)cc2)CC1 (centres undefined) [KETOCONAZOLE]	6.25 mg/L (≈ 11.8 µM)	12.5 mg/L (≈ 23.5 µM)	–	–	41 mm	39 mm	6.25 mg/L (≈ 11.8 µM)	38 mm	42 mm	44 mm	36 mm	–	–	–	–	–	–	–	–
